# Source: ChEMBL document CHEMBL1151744, “New analgesics synthetically derived from the paracetamol metabolite N-(4-hydroxyphenyl)-(5Z,8Z,11Z,14Z)-icosatetra-5,8,11,14-enamide” (J Med Chem, 2008)
# The source made the active and inactive calls. The rule behind the calls is not given here.
# Experiments:
# [1] = target: T1, Prostaglandin G/H synthase 1 (Ovis aries) (UniProt P05979); test: Inhibition of ovine cyclooxygenase 1 assessed as prostaglandin F2alpha level at 10 uM by enzyme immunoassay relative to control
# T1 sequence (whole entry): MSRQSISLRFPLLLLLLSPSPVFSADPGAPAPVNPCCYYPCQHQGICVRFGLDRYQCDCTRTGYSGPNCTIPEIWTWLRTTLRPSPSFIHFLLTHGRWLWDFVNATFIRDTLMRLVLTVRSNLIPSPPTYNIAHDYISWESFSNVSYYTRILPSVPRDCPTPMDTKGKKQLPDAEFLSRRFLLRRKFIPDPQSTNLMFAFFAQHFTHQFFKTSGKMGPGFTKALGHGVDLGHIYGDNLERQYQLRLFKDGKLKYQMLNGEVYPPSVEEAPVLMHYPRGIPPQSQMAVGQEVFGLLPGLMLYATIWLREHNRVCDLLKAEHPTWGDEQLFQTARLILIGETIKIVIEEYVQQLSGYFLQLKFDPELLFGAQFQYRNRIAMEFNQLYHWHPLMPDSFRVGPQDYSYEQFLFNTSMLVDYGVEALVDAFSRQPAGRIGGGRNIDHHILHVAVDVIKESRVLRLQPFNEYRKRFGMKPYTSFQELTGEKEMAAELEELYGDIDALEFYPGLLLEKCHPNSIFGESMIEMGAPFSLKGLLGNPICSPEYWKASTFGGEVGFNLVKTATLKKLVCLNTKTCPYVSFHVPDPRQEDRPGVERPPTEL
# In short: (§1)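 Isolated ovine COX-1 or human recombinant COX-2 was incubated with compound at 1 or 10 µM for 10 min at 37 °C. Buffer was 0.1 M Tris-HCl pH 8.0 with 5 mM EDTA and 2 mM phenol. PGH2 formed was reduced to PGF2α with stannous chloride for quantification. Ketoprofen (10 µM) served as reference; values are means of four experiments.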
# [2] = target: T2, Prostaglandin G/H synthase 2 (Homo sapiens) (UniProt P35354); test: Inhibition of human recombinant cyclooxygenase 2 assessed as prostaglandin F2alpha level at 10 uM by enzyme immunoassay relative to control; in short: as §1
# T2 sequence (whole entry): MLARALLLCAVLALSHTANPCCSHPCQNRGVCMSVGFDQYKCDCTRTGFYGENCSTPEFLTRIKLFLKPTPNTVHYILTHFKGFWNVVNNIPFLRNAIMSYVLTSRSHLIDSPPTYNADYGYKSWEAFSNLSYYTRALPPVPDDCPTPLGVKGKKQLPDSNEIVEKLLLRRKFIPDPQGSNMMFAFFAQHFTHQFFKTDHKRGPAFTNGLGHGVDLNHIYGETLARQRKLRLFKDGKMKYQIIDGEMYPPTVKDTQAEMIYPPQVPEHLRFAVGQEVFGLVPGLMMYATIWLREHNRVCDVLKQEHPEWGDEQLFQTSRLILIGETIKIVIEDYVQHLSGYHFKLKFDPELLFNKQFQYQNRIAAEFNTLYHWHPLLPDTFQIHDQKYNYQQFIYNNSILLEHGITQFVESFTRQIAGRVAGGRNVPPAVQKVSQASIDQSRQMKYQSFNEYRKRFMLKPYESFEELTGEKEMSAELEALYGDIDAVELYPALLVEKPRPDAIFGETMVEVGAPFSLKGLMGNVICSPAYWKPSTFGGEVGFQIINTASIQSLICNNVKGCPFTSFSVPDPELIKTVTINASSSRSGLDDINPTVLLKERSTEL
# [3] = target: T3, Fatty-acid amide hydrolase 1 (Rattus norvegicus) (UniProt P97612); test: Inhibition of FAAH in rat brain membrane assessed as [14C]anandamide hydrolysis at 50 uM by scintillation counting; assay type: cell membranes
# T3 sequence (whole entry): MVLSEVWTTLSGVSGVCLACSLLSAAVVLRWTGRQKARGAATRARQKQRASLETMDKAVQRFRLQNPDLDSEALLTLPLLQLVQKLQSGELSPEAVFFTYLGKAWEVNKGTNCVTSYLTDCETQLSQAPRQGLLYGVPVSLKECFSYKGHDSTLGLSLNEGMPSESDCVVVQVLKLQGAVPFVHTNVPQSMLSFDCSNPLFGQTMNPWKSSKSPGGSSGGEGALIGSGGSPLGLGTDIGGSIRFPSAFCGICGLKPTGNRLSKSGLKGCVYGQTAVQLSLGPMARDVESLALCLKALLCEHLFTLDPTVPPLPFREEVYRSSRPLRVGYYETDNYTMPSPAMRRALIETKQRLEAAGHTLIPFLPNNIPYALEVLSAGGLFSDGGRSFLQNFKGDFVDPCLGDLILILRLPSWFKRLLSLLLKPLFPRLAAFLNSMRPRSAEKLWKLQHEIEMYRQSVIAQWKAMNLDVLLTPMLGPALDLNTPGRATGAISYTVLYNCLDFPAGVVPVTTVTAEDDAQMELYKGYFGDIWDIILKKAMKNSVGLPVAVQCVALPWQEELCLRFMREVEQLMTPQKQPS
# In short: (§2)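 Enzyme source was a rat brain membrane pellet resuspended in 50 mM Tris-HCl, pH 9.0, 70 µg protein per assay. It was incubated with compound (10 or 50 µM) and [14C]anandamide (10000 cpm) for 30 min at 37 °C. After CHCl3/MeOH (1:1) extraction, [14C]ethanolamine in the aqueous phase was counted by scintillation. Points were run in duplicate.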
# [4] = target: T4, Cannabinoid receptor 1 (Homo sapiens, UniProt P21554); test: Displacement of [3H]CP-55940 from human recombinant CB1 receptor expressed in HEK293 cells at 10 uM; assay type: cell-based
# T4 sequence (P21554 whole entry): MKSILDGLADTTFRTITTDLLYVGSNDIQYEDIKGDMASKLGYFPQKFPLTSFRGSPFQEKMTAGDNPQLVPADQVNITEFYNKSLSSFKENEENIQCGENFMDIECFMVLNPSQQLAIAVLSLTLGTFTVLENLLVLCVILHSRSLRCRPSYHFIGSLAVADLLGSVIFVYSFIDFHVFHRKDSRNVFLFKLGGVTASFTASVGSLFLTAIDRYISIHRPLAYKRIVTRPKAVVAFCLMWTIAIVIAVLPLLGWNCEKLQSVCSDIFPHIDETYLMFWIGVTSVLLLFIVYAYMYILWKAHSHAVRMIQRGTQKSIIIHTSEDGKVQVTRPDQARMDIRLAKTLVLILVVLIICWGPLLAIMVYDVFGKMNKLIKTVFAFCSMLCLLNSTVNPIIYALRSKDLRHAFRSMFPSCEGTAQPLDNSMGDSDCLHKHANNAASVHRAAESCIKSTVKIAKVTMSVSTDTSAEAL
# [5] = target: T5, Cannabinoid receptor 2 (Homo sapiens, UniProt P34972); test: Displacement of [3H]CP-55940 from human recombinant CB2 receptor expressed in HEK293 cells at 10 uM; assay type: cell-based
# T5 sequence (P34972 whole entry): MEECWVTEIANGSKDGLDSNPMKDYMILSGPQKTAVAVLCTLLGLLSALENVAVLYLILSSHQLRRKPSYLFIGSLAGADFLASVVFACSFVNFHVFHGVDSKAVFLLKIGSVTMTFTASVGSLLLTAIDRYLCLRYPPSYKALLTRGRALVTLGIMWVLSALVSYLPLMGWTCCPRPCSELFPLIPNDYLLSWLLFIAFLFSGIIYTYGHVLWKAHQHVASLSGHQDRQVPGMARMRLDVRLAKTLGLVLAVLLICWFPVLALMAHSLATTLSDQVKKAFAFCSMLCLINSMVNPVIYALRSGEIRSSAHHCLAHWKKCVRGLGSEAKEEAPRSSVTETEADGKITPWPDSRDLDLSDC
# [6] = target: Prostaglandin G/H synthase 1 (Homo sapiens, UniProt P23219); test: Inhibition of cyclooxygenase 1 in human whole blood assessed as thromboxane B2 level; assay type: tissue-based
# Sequence of Prostaglandin G/H synthase 1 (P23219 whole entry): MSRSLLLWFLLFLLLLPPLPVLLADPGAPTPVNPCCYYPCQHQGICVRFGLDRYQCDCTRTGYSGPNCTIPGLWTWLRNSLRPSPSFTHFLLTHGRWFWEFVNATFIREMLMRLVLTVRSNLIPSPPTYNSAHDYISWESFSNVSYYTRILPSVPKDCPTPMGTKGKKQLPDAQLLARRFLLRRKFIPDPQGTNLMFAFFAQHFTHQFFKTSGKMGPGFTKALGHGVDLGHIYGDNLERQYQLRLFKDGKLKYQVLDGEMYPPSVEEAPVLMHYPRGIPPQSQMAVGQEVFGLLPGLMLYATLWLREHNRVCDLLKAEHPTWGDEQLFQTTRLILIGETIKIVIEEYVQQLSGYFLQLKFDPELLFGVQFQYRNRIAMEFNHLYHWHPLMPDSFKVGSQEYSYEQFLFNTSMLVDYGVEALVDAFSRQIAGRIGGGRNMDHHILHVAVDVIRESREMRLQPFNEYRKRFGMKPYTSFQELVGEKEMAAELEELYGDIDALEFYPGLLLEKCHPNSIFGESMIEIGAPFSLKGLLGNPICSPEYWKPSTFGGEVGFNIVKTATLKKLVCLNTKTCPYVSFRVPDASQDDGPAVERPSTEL
# In short: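 Fresh whole blood came from a healthy volunteer free of NSAIDs for 2 weeks. 1 mL aliquots received test agent in DMSO and were left to clot for 1 h at 37 °C. Serum TXB2 was measured by GC-MS/MS, in quadruplicate.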
# [7] = target: T1, Prostaglandin G/H synthase 1 (Ovis aries); test: Inhibition of ovine cyclooxygenase 1 assessed as prostaglandin F2alpha level at 1 uM by enzyme immunoassay relative to control; in short: as §1
# [8] = target: T2, Prostaglandin G/H synthase 2 (Homo sapiens); test: Inhibition of human recombinant cyclooxygenase 2 assessed as prostaglandin F2alpha level at 1 uM by enzyme immunoassay relative to control; in short: as §1
# [9] = organism: Mus musculus; test: Toxicity in C57BL/6 mouse assessed as loss of locomotor behavior; assay type: organism-based; details: in vivo
# [10] = system: Mus musculus; test: Antinociceptive activity against formalin-induced nociceptive behavior in C57BL/6 mouse assessed as mean licking time at 5 mg/kg, ip administered 15 mins prior to formalin challenge measured upto 10 mins relative to control; assay type: functional; details: route intraperitoneal
# In short: (§3)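 C57BL/6 mice (n = 6-8 per group) were habituated 15-20 min in an observation chamber with mirrors, then given the compound ip at 6 µL/g in PBS/DMSO. Formalin (5%, 20 µL) went into the dorsal left hind paw 15 min later. Licking of the injected paw was summed over 0-10 min (phase 1) and 15-45 min (phase 2) and expressed as % of the vehicle control. Groups were compared by t test.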
# [11] = system: Mus musculus; test: Antinociceptive activity against formalin-induced nociceptive behavior in C57BL/6 mouse assessed as mean licking time at 10 mg/kg, ip administered 15 mins prior to formalin challenge measured upto 10 mins relative to control; assay type: functional; details: route intraperitoneal; in short: as §3
# [12] = system: Mus musculus; test: Antinociceptive activity against formalin-induced nociceptive behavior in C57BL/6 mouse assessed as mean licking time at 50 mg/kg, ip administered 15 mins prior to formalin challenge measured upto 10 mins relative to control; assay type: functional; details: route intraperitoneal; in short: as §3
# [13] = system: Mus musculus; test: Antinociceptive activity against formalin-induced nociceptive behavior in C57BL/6 mouse assessed as mean licking time at 5 mg/kg, ip administered 15 mins prior to formalin challenge measured after 15 to 45 mins relative to control; assay type: functional; details: route intraperitoneal; in short: as §3
# [14] = system: Mus musculus; test: Antinociceptive activity against formalin-induced nociceptive behavior in C57BL/6 mouse assessed as mean licking time at 10 mg/kg, ip administered 15 mins prior to formalin challenge measured after 15 to 45 mins relative to control; assay type: functional; details: route intraperitoneal; in short: as §3
# [15] = system: Mus musculus; test: Antinociceptive activity against formalin-induced nociceptive behavior in C57BL/6 mouse assessed as mean licking time at 50 mg/kg, ip administered 15 mins prior to formalin challenge measured after 15 to 45 mins relative to control; assay type: functional; details: route intraperitoneal; in short: as §3
# [16] = target: T6, Prostaglandin G/H synthase 2 (Homo sapiens, UniProt P35354); test: Inhibition of cyclooxygenase 2 in human whole blood assessed as prostaglandin E2 level
# T6 sequence (P35354 whole entry): T2 sequence (whole entry)
# [17] = target: T4, Cannabinoid receptor 1; test: Displacement of [3H]CP-55940 from human recombinant CB1 receptor expressed in HEK293 cells; assay type: cell-based
# In short: (§4)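 Membranes were from HEK-293 cells overexpressing human CB1 or CB2, with [3H]CP-55,940 as radioligand (Kd 0.18 nM CB1, 0.31 nM CB2). Test compound (1 nM-10 µM) was incubated 90 min at 30 °C. Displaced radioligand was counted by scintillation. Ki came from IC50 via Cheng-Prusoff, with triplicate points; single-concentration screens were run in duplicate.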
# [18] = target: T5, Cannabinoid receptor 2; test: Displacement of [3H]CP-55940 from human recombinant CB2 receptor expressed in HEK293 cells; assay type: cell-based; in short: as §4
# [19] = target: T3, Fatty-acid amide hydrolase 1 (Rattus norvegicus); test: Inhibition of FAAH in rat brain membrane assessed as [14C]anandamide hydrolysis at 10 uM by scintillation counting; assay type: cell membranes; in short: as §2
# [20] = system: Mus musculus; test: Antinociceptive activity against formalin-induced nociceptive behavior in C57BL/6 mouse assessed as mean licking time at 200 mg/kg, ip administered 15 mins prior to formalin challenge measured upto 10 mins relative to control; assay type: functional; details: route intraperitoneal; in short: as §3
# [21] = system: Mus musculus; test: Antinociceptive activity against formalin-induced nociceptive behavior in C57BL/6 mouse assessed as mean licking time at 200 mg/kg, ip administered 15 mins prior to formalin challenge measured after 15 to 45 mins relative to control; assay type: functional; details: route intraperitoneal; in short: as §3
SMILES,inhibition [1] [%],inhibition [2] [%],inhibition [3] [%],Activity [4] [%],Activity [5] [%],Activity [6],Ki [17] [µM],Ki [18] [µM],inhibition [19] [%],also measured
CC(C(=O)O)c1cccc(C(=O)c2ccccc2)c1 (configuration not stated),16,41,–,–,–,–,–,–,–,–
CC(=O)Nc1ccc2[nH]ncc2c1,92,70,4,1,12,inactive,–,–,–,inhibition [7]: 97%; inhibition [8]: 80%; Activity [9]: Non-toxic; Activity [10]: 105%; Activity [11]: 142%; Activity [12]: 29%; Activity [13]: 94%; Activity [14]: 73%; Activity [15]: 38%; IC50 [16]: 107 µM
CCCCC/C=C\C/C=C\C/C=C\C/C=C\CCCC(=O)Nc1ccc(O)cc1,–,–,55,–,–,–,1.5,1.3,15,–
CC(=O)Nc1ccc(O)cc1 [ACETAMINOPHEN],–,–,22,13,15,Active,–,–,–,Activity [20]: 100%; Activity [21]: 47%
CCCCC/C=C\C/C=C\C/C=C\C/C=C\CCCC(=O)Nc1ccc(O)c(OC)c1,–,–,62,–,–,–,1.4,1,23,–
